System: MS2 coat protein
Experiment: apparent Kd, MS2 coat protein; higher = weaker binding; RNA-MaP array; FMN 200 µM where present
How it was run: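 Apparent Kd: the median of filtered binding-curve fits from single clusters. Designs were transcribed on Illumina sequencing-chip clusters by stalled E. coli RNA polymerase and titrated with SNAP-549-labelled MS2 coat protein from 0.7 or 1.5 nM, doubling to 3 µM, in 100 mM Tris-HCl pH 7.5, 80 mM KCl, 4 mM MgCl2, BSA, DTT, yeast tRNA and Tween-20. Each series ran without and then with constant ligand, and green signal was normalised to red-channel RNA signal and control-cluster median Fmax.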

[1] = designed as: ON switch for flavin mononucleotide, no ligand
[2] = ligand present: flavin mononucleotide, designed as: ON switch for flavin mononucleotide
[3] = designed as: OFF switch for flavin mononucleotide, no ligand
[4] = ligand present: flavin mononucleotide, designed as: OFF switch for flavin mononucleotide

“CCUACCUUCACAGGAUAUGCUAUCCUUUGGGUAGCAGAAGGGUGAUAACAUGAGGAUCACCCAUGUGGUAGGCCCGGUGACGGG” was tested. Which “apparent Kd” value [1] did it give?
Its value is 1300 nM.

And the “apparent Kd” value [2]?
Its value is 105 nM.

How did the “apparent Kd” value [3] turn out when “GCACUUAGAGUUGAACCGUUACUAACAUGAGGAUCACCCAUGUAGGAUAUGCUAAUAGUAUUGAAGCAGAAGGACACUAAGUGC” was run?
Its value is 5.46 nM.

What about the “apparent Kd” value [4] of the same sequence?
The value was 5.88 nM.

For “CGCCGACAUGAGGAUCACCCAUGUCACAACUGGUCAGGAUAUGGUAUGAAAUGGCUAUUGCCAGAAGGGACCUCAG”, which “apparent Kd” value [1] is on record?
Its value is 40.9 nM.

What about the “apparent Kd” value [2] of the same sequence?
Its value is 20.4 nM.

Which results are given for “GUGCAUACGUGAGGAUAUGUAUUAGAUAGUGGUACAGAAGGCAUGUCAGAUGACAUGAGGAUCACCCAUGUUGGCAAAAUGCGC”?
apparent Kd [1]: 47.5 nM; apparent Kd [2]: 10.2 nM

How did the “apparent Kd” value [3] turn out when “AAAAGCAUCCAGUAUCAAAAUACAUGAGGAUCACCCAUGUAGCAGGAUAUCAACGUUCCCGACGGUGAGAAGGGCUAUAUGUUG” was run?
Its value is 7.47 nM.

And the “apparent Kd” value [4]?
The value was 9.26 nM.

For “UCGAUGCUAGGAUAUACUAAUACAACUACUGUAGUGUCUUCACAUGAGGAUCACCCAUGUAGAAGGAGCAUAUA”, which “apparent Kd” value [3] is on record?
The value was 26.3 nM.

And the “apparent Kd” value [4]?
Its value is 20.3 nM.

With “AUAUCCGAAGCAGGAUAUCGACGAGGUGUCGAGGUAGAGCGUACUCACAUGAGGAUCACCCAUGUCGAGAAGGGCUACAGGAUA” as the sequence, how does the “apparent Kd” value [3] read?
The value was 27.8 nM.

What about the “apparent Kd” value [4] of the same sequence?
The value was 52.2 nM.

Which “apparent Kd” value [3] does the source give for “GACAUACGCGAUCCUUGGACAUGAGGAUCACCCAUGUACCGGAAGGAUAUCCUUCGCAAAAGCUAGGAGAAGGUUCGGUAGGUC” here?
The value was 26.1 nM.

What about the “apparent Kd” value [4] of the same sequence?
The value was 86.1 nM.

“CCAAUUCUGGCAUCCUUAUUACAUGAGGAUCACCCAUGUUGUGAGGAUAUCCCAACCCACGGUCAGGAGAAGGCACAAAGAGGG” was tested. Which “apparent Kd” value [3] did it give?
The value was 4.9 nM.

And the “apparent Kd” value [4]?
Its value is 5.01 nM.

Which results are given for “CUUGUACAUGAGGAUCACCCAUGUUAGGAUAUCUCGCCGUCGGCUUGCCGACGGUAUUAGAGAAGGGACUAGGG”?
apparent Kd [3]: 35.4 nM; apparent Kd [4]: 39.5 nM

With “GAGGAGCAAGGAUAUACGAGGAUAGGGAAGGUUGGAGAGUGACAUGAGGAUCACCCAUGUAGAAGGUGCAAGGG” as the sequence, how does the “apparent Kd” value [3] read?
Its value is 114 nM.

And the “apparent Kd” value [4]?
The value was 74 nM.

What does the source list for “CACAAGAAAGUCGAACUAUGUAGGAGAAGGAGUAUAACAUGACAUGAGGAUCACCCAUGUGCCAAUUAGGAUAUUUUAUAUGGG”?
apparent Kd [3]: 184 nM; apparent Kd [4]: 97.7 nM

What does the source list for “UUUUUGUCAGGAUAUGAGUCGUAGAACAAUAGUACUACGUCUCAGAAGGGACAUGAGGAUCACCCAUGUGCCUC”?
apparent Kd [3]: 26 nM; apparent Kd [4]: 143 nM

For “AAGAAGCUCACAGGAUAUCAGUAUAUGCGAUCACACGUAUUAAUGAACUGCUGAGAAGGGUGAGACAUGAGGAUCACCCAUGUA”, which “apparent Kd” value [1] is on record?
The value was 446 nM.

What about the “apparent Kd” value [2] of the same sequence?
The value was 238 nM.

With “CUGUGAUGGAUCCAGAAUUACAACAUGAGGAUCACCCAUGUGCAGGAUAUCGGGUUGAUAGGCGCCGAGAAGGGUAUGAUCACG” as the sequence, how does the “apparent Kd” value [3] read?
Its value is 164 nM.

And the “apparent Kd” value [4]?
Its value is 140 nM.

For “UACUUGUCAGGAUAUCUUACAUUAACAUCGUAGUUACCGUUGGAGAAGGGACAUGAGGAUCACCCAUGUUUGGC”, which “apparent Kd” value [3] is on record?
The value was 32 nM.

And the “apparent Kd” value [4]?
The value was 54.9 nM.

How did the “apparent Kd” value [3] turn out when “UCCUCACAUGAGGAUCACCCAUGUCAGGAUAUCUGCGAGCAUUGGCCAAGGCCGCUCAGGAGAAGGGACGUCAA” was run?
The value was 17.1 nM.

And the “apparent Kd” value [4]?
Its value is 27.4 nM.

How did the “apparent Kd” value [3] turn out when “AGAAACCAAGGAUAUACAUGAGGAUCACCCAUGUUAGCGUGCAUGCCCUGCCUCAGCUGUAGAAGGUGGACGCC” was run?
Its value is 25.9 nM.

And the “apparent Kd” value [4]?
The value was 28.8 nM.

“AAGAAGGACGCAGGAUAUCCAGGACCUCCCGCAGGAGAAGGGCGAGACAUGAGGAUCACCCAGACAUGAGGAUCACCCAUGUAG” was tested. Which “apparent Kd” value [3] did it give?
The value was 37.4 nM.

And the “apparent Kd” value [4]?
The value was 37.1 nM.

For “AUUGUAUGGAAAGGAUAUAGAAUAUUAUUUUAACAUGAGGAUCACCCAUGUAACCUUAUGUGUAGCUAGAAGGUUCGUUUGUUA”, which “apparent Kd” value [3] is on record?
The value was 88.2 nM.

And the “apparent Kd” value [4]?
The value was 97.8 nM.

Which “apparent Kd” value [1] does the source give for “AAAAAACAUGAGGAUCACCCAUGUAAAAAAAUCGCAGGAUAUAGGGUCGCGAAAGCGACCCUAGAAGGGCGAUCCU” here?
The value was 260 nM.

What about the “apparent Kd” value [2] of the same sequence?
Its value is 87.7 nM.

What does the source list for “UUGGACGUCGUAGGAUAUGUAGGAUAUUCCUACAUGAGGAUCACCCAUGUUGACAUGGAGGAAGGACAGAAGGACGAUGUCCAU”?
apparent Kd [1]: 667 nM; apparent Kd [2]: 98 nM

How did the “apparent Kd” value [1] turn out when “ACAUGAGGAUCACCCAUGUGGACAUAGGAUAUUGGUGAUCAGGCGUGUUAUACAGGAUAGGUCUGCGAGAAGGGUGUACGUUGC” was run?
The value was 588 nM.

What about the “apparent Kd” value [2] of the same sequence?
The value was 295 nM.

Which results are given for “AUACAUGAGGAUCACCCAUGUUACAUGGCCUUGAUAGAUUGUAGAAGGAUGUUAUUAUUAAUUUCAUAGGAUAUACUAUUUAGU”?
apparent Kd [3]: 106 nM; apparent Kd [4]: 83.9 nM

Which “apparent Kd” value [4] does the source give for “AAAUUUAACGAAGGAUAUGCUGACAUGAGGAUCACCCAUGUGUGCUUUGUGUUGCUGAAAUGGGAGCAGAAGGUCGUAUACAUA” here?
The value was 128 nM.

Which results are given for “GGUCCUUCUGUUAGGAUAUGCUUUGGGCUUCCGCAGUAGAAGGAACAUGAGGAUCACCCAUGUCCGAUGCCGUC”?
apparent Kd [3]: 86 nM; apparent Kd [4]: 88.1 nM

For “AAUUGACACGUAGGAUAUCGCUCUUAAUUAACACGAGAAGGACGUACAUGAGGAUCACCCAUGUUAAAUGGUGUAGUUUAGUUG”, which “apparent Kd” value [3] is on record?
The value was 45.5 nM.

And the “apparent Kd” value [4]?
Its value is 123 nM.

How did the “apparent Kd” value [3] turn out when “UCAGUAGAGUCAGGAUAUACGAAAGUAGAUCCUUACAUGAGGAUCACCCAUGUAGAAGGGACUCUACUGUAAGUCGGAAACGAC” was run?
The value was 14.1 nM.

And the “apparent Kd” value [4]?
The value was 69.1 nM.

From the EternaBench riboswitch data
